Measurements collected from several papers.
Protocols differ between the studies behind these lines.
Target: Aurora kinase B (AURKB, Homo sapiens, UniProt Q96GD4)
Effect on: enzyme activity

| SMILES | mode | method | tested at | remaining activity [%] |
| --- | --- | --- | --- | --- |
| COc1cc(Nc2cnc(C#N)c(O[C@H](C)CN(C)C)n2)ncc1-c1cnn(C)c1 | inhibitor | radiometric | 1 µM | 42 |
| Nc1nc(Nc2ccccc2)sc1C(=O)c1c(F)cccc1F | inhibitor |  | 10 µM | 24 |
| O=C(NCCCNc1nc(Nc2cccc(NC(=O)N3CCCC3)c2)ncc1I)c1cccs1 | inhibitor | radiometric | 1 µM | 3 |
| FC(F)c1nc2ccccc2n1-c1nc(N2CCOCC2)nc(N2CCOCC2)n1 | inhibitor |  | 10 µM | 94 |
| Nc1ncnc2occ(-c3ccc(NC(=O)Nc4cc(C(F)(F)F)ccc4F)cc3)c12 | inhibitor |  | 20 µM | 0.1 |
| COc1cc(Cl)c(C(=O)N[C@@H](CN[C@H]2CC[C@@H](N)CC2)Cc2ccc(C#N)cc2)cc1-c1ccc(CN[C@H](C)c2ccc(C)cc2)o1 | inhibitor |  | 1 µM | 96 |
| O=c1cc(-c2cccc3c2Sc2ccccc2S3)oc(N2CCOCC2)c1 | inhibitor |  | 0.5 µM | 95.8 |
| Cc1nn(CC(F)(F)F)cc1Nc1nccc(NCCCNC(=O)C2CCC2)n1 | inhibitor | radiometric | 1 µM | 90 |
| Nc1nc(NC2CCCCC2)sc1C(=O)c1ccccc1 | inhibitor |  | 10 µM | 75 |
| COc1cc2ncnc(Nc3ccc(F)c(Cl)c3)c2cc1OCCCN1CCOCC1 |  |  | 0.5 µM | 106 |
| O=C(NCCCNc1nc(Nc2cccc(NC(=O)N3CCCC3)c2)ncc1Br)C1CCC1 | inhibitor | radiometric | 1 µM | 5 |
| CCN(CC)c1ccc(C2=NNC(=O)CC2C)cc1[N+](=O)[O-] (stereo not shown) | inhibitor |  | 10 µM | 118 |
| Cc1ccc(C(=O)Nc2ccc(CN3CCN(C)CC3)c(C(F)(F)F)c2)cc1C#Cc1cnc2cccnn12 | inhibitor |  | 23.5 nM | 84 |
| Cc1nn(CC(F)(F)F)cc1Nc1nccc(NCc2ccc(S(N)(=O)=O)cc2)n1 | inhibitor | radiometric | 1 µM | 82 |
| CC(C)(C)c1nc(-c2cccc(NS(=O)(=O)c3c(F)cccc3F)c2F)c(-c2ccnc(N)n2)s1 | inhibitor | radiometric | 1 µM | 81 |
| CN1CCc2cc(Nc3ncc(C4CC4)c(NCCCNC(=O)C4CCC4)n3)ccc2C1 | inhibitor | radiometric | 1 µM | 8 |
| O=C1Nc2ccc(Cl)cc2C1=Cc1cc(Cl)c(O)c(Cl)c1 |  |  | 0.5 µM | 9.19 |
| Cc1nn(CC(F)(F)F)cc1Nc1nccc(NCCc2cnc[nH]2)n1 | inhibitor | radiometric | 1 µM | 71 |
| Cc1sc(C(=O)NC2COC2)cc1-n1cc(NC(=O)Nc2c(F)cccc2Cl)cn1 | inhibitor |  | 10 µM | 96.4 |
